Results on nine molecules are retold here after ChEMBL document CHEMBL3425461, “Positron emission tomography to elucidate pharmacokinetic differences of regioisomeric retinoid x receptor agonists” (ACS Med Chem Lett, 2015).

Data set [1] relates to Heart. Nature of the data set: Ratio of AUC (0 to 30 mins) in ICR mouse heart at 8 to 11 MBq, po to AUC (0 to 30 mins) in ICR mouse heart at 8 to 11 MBq, iv. It is filed as ADME, organism-based. Conditions: in vivo; call rule not given here. Summed up: (§1)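 Tracer in EtOH diluted with saline to 10 MBq, given i.v. or p.o.; 30 min PET scan; blood radioactivity as %ID/mL from heart %ID divided by heart volume; AUC over 0–30 min; bioavailability as dose-corrected oral AUC over i.v. AUC; n = 3–5, mean ± SEM.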

Data set [2] deals with Heart. Kind of data set: Drug uptake in ICR mouse heart at 8 to 11 MBq, iv by PET/CT imaging method. It is filed as ADME, organism-based. Conditions: in vivo. In short, it runs like this:
(§2)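 Tracer dissolved in EtOH, diluted with saline to 10 MBq, given i.v. or p.o.; 30 min PET/CT scan, images reconstructed at selected times; organ ROIs defined from PET/CT data; uptake expressed as %ID (organ Bq per whole-body Bq) from mean pixel radioactivity; n = 3–5, mean ± SEM; one-way ANOVA then t-test.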

Data set [3] deals with Liver. Nature of the data set: Drug uptake in ICR mouse liver at 8 to 11 MBq, iv by PET/CT imaging method. It is filed as ADME, organism-based. Particulars: in vivo. Summed up:
as §2

Data set [4] in a line: Drug uptake in ICR mouse gall bladder at 8 to 11 MBq, iv by PET/CT imaging method. It is filed as ADME, organism-based. Conditions: in vivo. In short, it runs like this:
as §2

Data set [5] deals with Duodenum. Nature of the data set: Drug uptake in ICR mouse duodenum at 8 to 11 MBq, iv by PET/CT imaging method. It is filed as ADME, organism-based. Conditions: in vivo. In short, it runs like this: as §2
For data set [6], the system named is Kidney. Kind of data set: Drug uptake in ICR mouse kidney at 8 to 11 MBq, iv by PET/CT imaging method. It is filed as ADME, organism-based. Conditions: in vivo.
Data set [7] can be described thus: Drug uptake in ICR mouse urinary bladder at 8 to 11 MBq, iv by PET/CT imaging method. It is filed as ADME, organism-based. Particulars: in vivo. In short, it runs like this: as §2
The subject of data set [8] is Stomach. Nature of the data set: Drug uptake in ICR mouse stomach at 8 to 11 MBq, po by PET/CT imaging method. It is filed as ADME, organism-based. Particulars: in vivo. Summed up:
as §2

In data set [9] the test system is Duodenum. Kind of data set: Drug uptake in ICR mouse duodenum at 8 to 11 MBq, po by PET/CT imaging method. It is filed as ADME, organism-based. Particulars: in vivo. In short, it runs like this:
as §2

In data set [10] the test system is Liver. Kind of data set: Drug uptake in ICR mouse liver at 8 to 11 MBq, po by PET/CT imaging method. It is filed as ADME, organism-based. Particulars: in vivo. In short, it runs like this: as §2
Data set [11] is described as follows: Drug uptake in ICR mouse gall bladder at 8 to 11 MBq, po by PET/CT imaging method. It is filed as ADME, organism-based. Conditions: in vivo. Summed up: as §2
The subject of data set [12] is Stomach. Kind of data set: Drug uptake in ICR mouse stomach at 8 to 11 MBq, po after 30 mins by PET/CT imaging method. Particulars: in vivo, 0.5 h. It is filed as ADME, organism-based. In short, it runs like this: as §2
In data set [13] the test system is Kidney. Kind of data set: Drug uptake in ICR mouse kidney at 8 to 11 MBq, po by PET/CT imaging method. It is filed as ADME, organism-based. Particulars: in vivo.
The nature of data set [14]: Drug uptake in ICR mouse urinary bladder at 8 to 11 MBq, po by PET/CT imaging method. It is filed as ADME, organism-based. Particulars: in vivo. In short, it runs like this: as §2
Data set [15] relates to Heart. Nature of the data set: Drug uptake in ICR mouse heart at 8 to 11 MBq, iv during 0 to 30 mins by PET imaging method. It is filed as ADME, organism-based. Particulars: in vivo. Summed up:
as §1

The target in data set [16] is T1, Retinoic acid receptor RXR-alpha (Homo sapiens, UniProt P19793).
T1 sequence (P19793 whole entry): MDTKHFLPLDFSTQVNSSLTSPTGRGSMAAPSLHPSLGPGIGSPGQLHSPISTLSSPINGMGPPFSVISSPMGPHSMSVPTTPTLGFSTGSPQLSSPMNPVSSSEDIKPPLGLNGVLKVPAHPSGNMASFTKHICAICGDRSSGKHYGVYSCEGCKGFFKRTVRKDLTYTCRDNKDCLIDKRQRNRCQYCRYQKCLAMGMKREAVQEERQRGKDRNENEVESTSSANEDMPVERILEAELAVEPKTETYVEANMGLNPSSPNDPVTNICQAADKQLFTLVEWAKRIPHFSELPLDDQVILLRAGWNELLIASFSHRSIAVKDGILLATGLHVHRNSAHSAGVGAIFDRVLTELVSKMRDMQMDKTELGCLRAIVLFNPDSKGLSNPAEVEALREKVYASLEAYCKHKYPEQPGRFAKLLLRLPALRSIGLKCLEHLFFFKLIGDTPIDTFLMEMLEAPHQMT
Nature of the data set: Agonist activity at RXRalpha (unknown origin) expressed in COS1 cells incubated for 18 hrs by luciferase reporter gene assay. It is filed as cell-based, COS-1. For orientation: A reporter such as luciferase makes a cellular process visible.

A short description of data set [17]: Retention time of the compound by HPLC method. It is filed as physicochemical. Summed up: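 Reversed-phase HPLC, 3 μm column, 0.7 mL/min, methanol/25 mM ammonium acetate pH 5.0 (80:20 v/v) mobile phase, UV detection at 260 nm.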
Data set [18] is described as follows: AUC in mouse blood at 30 mg/kg, po. It is filed as ADME, organism-based. On the set-up: dose 30 mg/kg, route oral. Summed up: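 AUC at 30 mg/kg p.o. in mice taken from earlier work; skip.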
A short description of data set [19]: Drug level in ICR mouse plasma at 30 mg/kg, po administered as single dose measured after 1 hr. It is filed as ADME, organism-based. On the set-up: dose 30 mg/kg, route oral. Summed up: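 Single oral dose of 30 mg/kg given as 0.5% CMC suspension to mice; blood and brain concentrations of non-radioactive compound measured 1 h after dosing.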
Data set [20] in a line: Drug level in ICR mouse brain at 30 mg/kg, po administered as single dose measured after 1 hr.
Data set [21] can be described thus: Ratio of drug level in brain to plasma of ICR mouse at 30 mg/kg, po administered as single dose measured after 1 hr.

For the molecule `CCN(c1ccc(C(C)C)c(OCC(C)C[18F])c1)c1ccc(C(=O)O)cn1` (stereo unspecified), the Ratio in data set [1] turned out to be 0.18. In addition, the Drug uptake result in data set [2] is “Active”; in data set [3] it was “Active”; in [4] it was “Active”; in data set [5] it was “Active”; in [6], “Not Active”; in [7], “Not Active”. The Drug uptake entry in data set [8] is “Active”; in data set [9] it was “Active”; in data set [10] it was “Active”; in data set [11], “Active”; in data set [12] it was “Active”; in data set [13], “Not Active”. In addition, in data set [14], the Drug uptake entry is given as “Not Active”.
Regarding `CCN(c1ccc(OCC(C)C[18F])c(C(C)C)c1)c1ccc(C(=O)O)cn1` (stereo unspecified), the Ratio in data set [1] came out at 0.43. Also, the Drug uptake result in [2] is “Active”; in data set [3] it was “Active”; in data set [4] it was “Active”; in data set [5], “Active”; in data set [6] it was “Not Active”; in data set [7], “Not Active”. In addition, the Drug uptake result in data set [8] was “Active”; in data set [9] it was “Active”; in data set [10] it was “Active”; in data set [11], “Active”; in [12] it was “Active”; in data set [13], “Not Active”. The Drug uptake result in data set [14] is “Not Active”.
Consider `CCN(c1ccc(OCC(C)C)c(C(C)C)c1)c1ccc([11C](=O)O)cn1`, for which the Drug uptake entry in [15] was “Active”.
The term EC50 denotes the concentration needed to bring the measured effect to its halfway point. A lower EC50 goes with higher potency in that assay. In the case of `CCN(c1ccc(OCC(C)CF)c(C(C)C)c1)c1ccc(C(=O)O)cn1` (stereo unspecified), the EC50 in data set [16] is 450 nM. The molecule further showed a Retention_time in [17] of 6.7 min.
`CCN(c1ccc(C(C)C)c(OCC(C)CF)c1)c1ccc(C(=O)O)cn1` (stereo unspecified): a half-maximal effect in data set [16] (EC50) was put at 12 nM. In data set [17], this molecule had a Retention_time of 7.63 min.
Usually AUC stands for the area under the concentration-time curve, a measure of exposure. For orientation: Kp means tissue or fluid exposure divided by exposure in the circulation. Consider `CCN(c1ccc(C(C)C)c(OCC(C)C)c1)c1ccc(C(=O)O)cn1`, for which, in data set [18], the exposure (AUC) worked out at 1140 ng·h/mL. In data set [17], this molecule had a Retention_time of 12.7 min. Also, the concentration at 1 h in data set [19] was 1320 ng/mL; in data set [20] it was 978 ng/mL. Further, in data set [21], the Kp at 1 h came to 0.74.
Regarding `C=C(c1ccc(C(=O)O)cc1)c1cc2c(cc1C)C(C)(C)CCC2(C)C` [BEXAROTENE], in data set [19], the concentration at 1 h was found to be 4150 ng/mL.
As to `CCN(c1ccc(C(C)C)c(OCC(C)C)c1)c1ccc([11C](=O)O)cn1`, the Drug uptake result in data set [15] is “Active”.
In [16], `CCN(c1ccc(OCC(C)C)c(C(C)C)c1)c1ccc(C(=O)O)cn1` came in with an EC50 of 169 nM. The molecule further showed an exposure (AUC) in data set [18] of 18800 ng·h/mL. This molecule also came in with a Retention_time in [17] of 11.7 min. Moreover, the concentration at 1 h in [19] came out at 6760 ng/mL; in [20], 2570 ng/mL. Further, the Kp at 1 h in data set [21] is 0.38.
